Assay [1] has as its target T1, L-lactate dehydrogenase A chain (Homo sapiens, UniProt P00338). Briefly: Inhibition of LDH-A (unknown origin) up to 1 mM in presence of 0.1% Triton.
The target in assay [2] is T1, L-lactate dehydrogenase A chain. As to the kind of experiment: Binding affinity to human LDH-A by surface plasmon resonance analysis. In a few lines: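 Human LDH-A amine-coupled to a CM5 chip (~13000 RU), carbonic anhydrase II as reference surface. Running buffer 10 mM HEPES, 150 mM NaCl, 3% DMSO. Compounds injected as 2-fold dilution series, top 1 mM, at 20 °C. Equilibrium and kinetic responses fitted to a 1:1 binding model to give Kd.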

Assay [3] has the same target. Briefly: Inhibition of LDH-A (unknown origin) by enzyme assay.
Assay [4] shares this target. As to the kind of experiment: Inhibition of LDH-A in human Ramos cells assessed as cellular lactate level at 200 uM after 4 hrs. In kind it is cell-based. In a few lines:
(§1)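 Supernatant sampled after 1 and 4 h. Extracellular lactate measured by a two-step lactate assay, both times within the linear range. Lactate expressed relative to vehicle, from a representative experiment.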

For assay [5] the target is unchanged. Briefly: Inhibition of LDH-A in human Ramos cells assessed as cellular lactate level at 200 uM after 1 hr. It counts as cell-based. In short, it runs like this:
as §1

The target is the same in assay [6]. Briefly: Inhibition of LDH-A (unknown origin) in absence of 0.1% Triton.
The target is the same in assay [7]. As to the kind of experiment: Inhibition of LDH-A (unknown origin) in presence of 0.1% Triton.

The structures appear in SMILES notation. The source made the active and inactive calls. The calls are words filed in the database; no cut-off is given here.

`O=C(CCCCN1C(=O)/C(=C/c2ccc(O)c(O)c2)SC1=S)NCc1ccc(Cl)c(Cl)c1`: the inhibition result in assay [1] is “inactive”.

Consider `O=C(O)c1ccc(-c2ccccc2)nc1`, for which binding in assay [2] was characterised by a dissociation constant (Kd) of 2300 µM. Besides, the IC50 in assay [3] is above 2000 µM.

Turning to `COc1ccc(Cl)cc1NC(=O)CSc1ccc(C(=O)O)cn1`, the Kd in assay [2] was determined as 137 µM. It took 770 µM to reach half-maximal inhibition in assay [3] (IC50).

On to `Nc1cc(F)cc(-c2ccc(C(=O)O)cn2)c1`, for which the IC50 in assay [3] amounted to 1300 µM.

With `O=C(O)COc1cc(F)cc(-c2ccc(C(=O)O)cn2)c1`, binding in assay [2] was characterised by a dissociation constant (Kd) of 1300 µM. In addition, the IC50 in assay [3] amounted to 2200 µM.

Take `COc1cc(OCC(O)CO)c(Cl)cc1NC(=O)CSc1ccc(C(=O)O)cn1` (stereo unspecified): binding in assay [2] was put at a Kd of 360 µM. The molecule further came in with an IC50 in assay [3] of 342 µM.

The molecule `COc1cc(OC[C@H](O)[C@H](O)[C@@H](O)[C@@H](O)COc2cc(F)cc(-c3ccc(C(=O)O)cn3)c2)c(Cl)cc1NC(=O)CSc1ccc(C(=O)O)cn1` showed a Kd in assay [2] of 12 µM. The molecule further registered an IC50 in assay [3] of 15.2 µM.

For `COc1cc(OC[C@@H](O)[C@@H](O)[C@H](O)[C@H](O)CNc2cc(F)cc(-c3ccc(C(=O)O)cn3)c2)c(Cl)cc1NC(=O)CSc1ccccn1`, the lactate level (% of vehicle) was found to be 61% in assay [4] and 21% in assay [5]. This molecule also came in with a Kd in assay [2] of 0.222 µM. In assay [3], this molecule came in with an IC50 of 2.4 µM.

With `COc1cc(OCCCOCCCOc2cc(F)cc(-c3ccc(C(=O)O)cn3)c2)c(Cl)cc1NC(=O)CSc1ccc(C(=O)O)cn1`, in assay [2], the affinity, expressed as Kd, was 0.85 µM. 59 µM corresponded to half-maximal inhibition in assay [3] (IC50).

On to `COc1cc(OC[C@@H](O)[C@@H](O)[C@H](O)[C@H](O)CNc2cc(F)cc(-c3ccc(C(=O)O)cn3)c2)c(Cl)cc1NC(=O)CSc1ccc(C(=O)O)cn1`, for which the results for the lactate level (% of vehicle) in assay [4] and in assay [5] were 68% and 56%, respectively. For the same molecule, the affinity in assay [2], expressed as Kd, was 0.019 µM. For the same molecule, in assay [3], half-maximal inhibition (IC50) was put at 0.12 µM.

As for `COC(=O)c1ccc(SCC(=O)Nc2cc(Cl)c(OC[C@@H](O)[C@@H](O)[C@H](O)[C@H](O)CNc3cc(F)cc(-c4ccc(C(=O)OC)cn4)c3)cc2OC)nc1`, the inhibition result in assay [4] and in assay [5] was “inactive” each time. The molecule also had an IC50 in assay [3] above 10000 µM.

As to `COc1cc(OC[C@@H](O)[C@@H](O)[C@H](O)[C@H](O)COc2cc(F)cc(-c3ccc(C(=O)O)cn3)c2)c(Cl)cc1NC(=O)CSc1ccc(C(=O)O)cn1`, the concentration for half-maximal inhibition (IC50) in assay [6] amounted to 0.22 µM; in assay [7], 0.325 µM; in assay [3], 0.44 µM. For the same molecule, in assay [2], the Kd was determined as 0.068 µM.

`COc1cc(OCCCNC(=O)COc2cc(F)cc(-c3ccc(C(=O)O)cn3)c2)c(Cl)cc1NC(=O)CSc1ccc(C(=O)O)cn1` showed a Kd in assay [2] of 0.175 µM. The molecule further gave an IC50 in assay [3] of 2.4 µM.

As to `O=C(O)CN1C(=O)/C(=C/c2ccc(O)c(O)c2)SC1=S`, the inhibition entry in assay [1] was “inactive”.

Turning to `COc1cc(OC[C@@H](O)[C@@H](O)[C@H](O)[C@H](O)CNc2cc(F)cc(-c3ccccn3)c2)c(Cl)cc1NC(=O)CSc1ccc(C(=O)O)cn1`, the values for the lactate level (% of vehicle) in assay [4] and in assay [5] were 35% and 17%, respectively. The molecule further had a Kd in assay [2] of 2.95 µM. Besides, in assay [3], inhibition was half-maximal at 13 µM (IC50).

The values above are taken from ChEMBL document CHEMBL2311513, “Fragment growing and linking lead to novel nanomolar lactate dehydrogenase inhibitors” (J Med Chem, 2013).
